Reference: ChEMBL document CHEMBL1151442, “Genetic and phenotypic identification of fusidic acid-resistant mutants with the small-colony-variant phenotype in Staphylococcus aureus” (2007)
≈ marks a conversion by molar mass, not a printed value.

What was measured:
Format in all cases: functional
[1] = system: Staphylococcus aureus; test: Antibacterial activity against kanamycin-resistant and fusidic acid-susceptible Staphylococcus aureus AH297 harboring Ser660Pro mutation in fusA gene after 18 to 24 hrs by Etest strip assay
Procedure, shortened: (§1)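 Etest MIC: a single colony was suspended in 0.9% NaCl to 0.5 McFarland and swabbed over Mueller-Hinton agar. The strip was applied and plates were incubated at 37°C for 18 to 24 h until an SCV lawn grew.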

[2] = system: Staphylococcus aureus; test: Antibacterial activity against kanamycin-resistant Staphylococcus aureus AH348 (SCV-20) harboring TGA stop codon at nucleotide 244 in rplF gene after 18 to 24 hrs by Etest strip assay
Procedure, shortened: (§2)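 SCVs of a Rifr 8325-4 derivative were selected on LA with KAN at 8, 16 or 24 μg/ml for 48 h at 37°C. They were purified at the same KAN level and screened on LA plus FA 1 μg/ml.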

[3] = system: Staphylococcus aureus; test: Antibacterial activity against kanamycin-resistant and fusidic acid-susceptible Staphylococcus aureus AH291 harboring Arg659His mutation in fusA gene after 18 to 24 hrs by Etest strip assay; procedure, shortened: as §1
[4] = system: Staphylococcus aureus; test: Antibacterial activity against kanamycin-resistant and fusidic acid-susceptible wild type Staphylococcus aureus 8325-4 […] after 18 to 24 hrs by Etest strip assay; procedure, shortened: as §1
[5] = system: Staphylococcus aureus; test: Antibacterial activity against kanamycin-resistant Staphylococcus aureus AH369 (SCV-41) harboring Gln115Leu mutation in fusA gene after 18 to 24 hrs by Etest strip assay; procedure, shortened: as §2
[6] = system: Staphylococcus aureus; test: Antibacterial activity against kanamycin-resistant and fusidic acid-susceptible Staphylococcus aureus AH290 harboring duplication mutation at nucleotide 202-293 in rplF gene after 18 to 24 hrs by Etest strip assay; procedure, shortened: as §1
[7] = system: Staphylococcus aureus; test: Antibacterial activity against kanamycin-resistant Staphylococcus aureus AH346 (SCV-18) harboring -1 frameshift mutation at nucleotide 238 in rplF gene after 18 to 24 hrs by Etest strip assay; procedure, shortened: as §2
[8] = system: Staphylococcus aureus; test: Antibacterial activity against stationary-phase rifampin-resistant Staphylococcus aureus 8325-4 culture assessed as number of viable colonies at 16 ug/ ml after 48 hrs
Procedure, shortened: (§3)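 Twenty independent stationary-phase overnight LB cultures of the Rifr 8325-4 derivative were made; 108 cells from each were spread on LA with kanamycin at 8, 16 or 24 μg/ml. Plates were incubated 48 h at 37°C so that slow-growing variants could form visible colonies, and Kanr colonies were counted.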

[9] = system: Staphylococcus aureus; test: Antibacterial activity against stationary-phase rifampin-resistant Staphylococcus aureus 8325-4 culture assessed as number of viable colonies at 24 ug/ ml after 48 hrs; procedure, shortened: as §3
[10] = system: Staphylococcus aureus; test: Antibacterial activity against stationary-phase rifampin-resistant Staphylococcus aureus 8325-4 culture assessed as number of viable colonies at 8 ug/ ml after 48 hrs; procedure, shortened: as §3

CC(=O)O[C@H]1C[C@@]2(C)[C@@H](C[C@@H](O)[C@H]3[C@@]4(C)CC[C@@H](O)[C@@H](C)[C@@H]4CC[C@@]32C)/C1=C(\CCC=C(C)C)C(=O)O [FUSIDIC ACID]
MIC [1]: 2 µg/mL (≈ 3.87 µM)
MIC [2]: 8 µg/mL (≈ 15.5 µM)
MIC [3]: 4 µg/mL (≈ 7.74 µM)
MIC [4]: 0.047 µg/mL (≈ 0.091 µM)
MIC [5]: 48 µg/mL (≈ 92.9 µM)
MIC [6]: 8 µg/mL (≈ 15.5 µM)
MIC [7]: 8 µg/mL

NC[C@H]1O[C@H](O[C@H]2[C@H](O)[C@@H](O[C@H]3O[C@H](CO)[C@@H](O)[C@H](N)[C@H]3O)[C@H](N)C[C@@H]2N)[C@H](O)[C@@H](O)[C@@H]1O [KANAMYCIN]
MIC [1]: 24 µg/mL (≈ 49.5 µM)
MIC [2]: 8 µg/mL (≈ 16.5 µM)
MIC [3]: 24 µg/mL (≈ 49.5 µM)
MIC [4]: 2 µg/mL (≈ 4.13 µM)
MIC [5]: 6 µg/mL (≈ 12.4 µM)
Activity [8]: 200
MIC [6]: 256 µg/mL (≈ 528 µM)
Activity [9]: 30
Activity [10]: 1000
MIC [7]: 8 µg/mL

CN[C@@H]1[C@H](O[C@H]2[C@H](O[C@H]3[C@H](O)[C@@H](O)[C@H](N=C(N)N)[C@@H](O)[C@@H]3N=C(N)N)O[C@@H](C)[C@]2(O)C=O)O[C@@H](CO)[C@H](O)[C@H]1O [STREPTOMYCIN]
MIC [2]: 16 µg/mL (≈ 27.5 µM)
MIC [3]: 24 µg/mL (≈ 41.3 µM)
MIC [4]: 6 µg/mL (≈ 10.3 µM)
MIC [5]: 12 µg/mL (≈ 20.6 µM)
MIC [6]: 64 µg/mL (≈ 110 µM)
MIC [7]: 24 µg/mL
